According to ChEMBL document CHEMBL3853298, “Total synthesis and in vitro bioevaluation of clavaminols A, C, H & deacetyl clavaminol H as potential chemotherapeutic and antibiofilm agents” (Eur J Med Chem, 2016):

How the values were obtained:
[1] = Cytotoxicity against human SKOV3 cells assessed as cell growth inhibition by MTT assay; format: functional, cell-based; details: SK-OV-3
[2] = Cytotoxicity against human DU145 cells assessed as cell growth inhibition by MTT assay; format: functional, cell-based; details: DU-145
[3] = Cytotoxicity against human HeLa cells assessed as cell growth inhibition by MTT assay; format: functional, cell-based
[4] = Cytotoxicity against human MCF7 cells assessed as cell growth inhibition by MTT assay; format: functional, cell-based
Candida albicans [5] = test: Antifungal activity against Candida albicans MTCC 227 after 24 hrs by well diffusion method; format: functional; details: MTCC 227, 24 h
How it was run: (§1)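 Candida/Issatchenkia lawns (0.1 mL suspension) on Mueller-Hinton agar; 6.0 mm bored wells receive compound across a 250 to 0.48 per-well dose range, methanol as negative control. Plates kept 24 h at 30 °C. MIC is the lowest concentration producing a visible inhibition zone. Duplicate runs, mean values.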

Candida albicans [6] = test: Antifungal activity against Candida albicans MTCC 183 after 24 hrs by well diffusion method; format: functional; details: MTCC 183, 24 h; how it was run: as §1
Candida albicans [7] = test: Antifungal activity against Candida albicans MTCC 854 after 24 hrs by well diffusion method; format: functional; details: MTCC 854, 24 h; how it was run: as §1
Candida albicans [8] = test: Antifungal activity against Candida albicans MTCC 1637 after 24 hrs by well diffusion method; format: functional; details: MTCC 1637, 24 h; how it was run: as §1
Candida albicans [9] = test: Antifungal activity against Candida albicans MTCC 3017 after 24 hrs by well diffusion method; format: functional; details: MTCC 3017, 24 h; how it was run: as §1
Candida albicans [10] = test: Antifungal activity against Candida albicans MTCC 3018 after 24 hrs by well diffusion method; format: functional; details: MTCC 3018, 24 h; how it was run: as §1
Candida albicans [11] = test: Antifungal activity against Candida albicans MTCC 3958 after 24 hrs by well diffusion method; format: functional; details: MTCC 3958, 24 h; how it was run: as §1
Candida albicans [12] = test: Antifungal activity against Candida albicans MTCC 4748 after 24 hrs by well diffusion method; format: functional; details: MTCC 4748, 24 h; how it was run: as §1
Candida albicans [13] = test: Antifungal activity against Candida albicans MTCC 7315 after 24 hrs by well diffusion method; format: functional; details: MTCC 7315, 24 h; how it was run: as §1
[14] = Antifungal activity against Candida parapsilosis MTCC 1744 after 24 hrs by well diffusion method; format: functional; how it was run: as §1
[Candida] aaseri [15] = Antifungal activity against Candida aaseri MTCC 1962 after 24 hrs by well diffusion method; format: functional; details: Yamadazyma aaseri, MTCC 1962, 24 h; how it was run: as §1
[16] = Antifungal activity against Candida glabrata MTCC 3019 after 24 hrs by well diffusion method; format: functional; details: Nakaseomyces glabratus; how it was run: as §1
[17] = Antifungal activity against Candida krusei MTCC 3020 after 24 hrs by well diffusion method; format: functional; details: Pichia kudriavzevii; how it was run: as §1
Pichia sporocuriosa [18] = test: Antifungal activity against Issatchenkia hanoiensis MTCC 4755 after 24 hrs by well diffusion method; format: functional; details: MTCC 4755, 24 h; how it was run: as §1
Candida albicans [19] = test: Fungicidal activity against Candida albicans MTCC 183 after 24 hrs; format: functional; details: MTCC 183, 24 h
How it was run: (§2)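 Candida grown overnight in Mueller Hinton broth. Compound serially diluted in the same broth from 150 to 0 and inoculated to a final 1.5 × 10^8 CFU/mL (0.5 McFarland), then 24 h at 37 °C. Tube contents plated onto Mueller Hinton agar for 24 h at 37 °C. MFC is the lowest concentration killing the yeast. Duplicates.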

Candida albicans [20] = test: Fungicidal activity against Candida albicans MTCC 227 after 24 hrs; format: functional; details: MTCC 227, 24 h; how it was run: as §2
Candida albicans [21] = test: Fungicidal activity against Candida albicans MTCC 854 after 24 hrs; format: functional; details: MTCC 854, 24 h; how it was run: as §2
Candida albicans [22] = test: Fungicidal activity against Candida albicans MTCC 1637 after 24 hrs; format: functional; details: MTCC 1637, 24 h; how it was run: as §2
Candida albicans [23] = test: Fungicidal activity against Candida albicans MTCC 3017 after 24 hrs; format: functional; details: MTCC 3017, 24 h; how it was run: as §2
Candida albicans [24] = test: Fungicidal activity against Candida albicans MTCC 3018 after 24 hrs; format: functional; details: MTCC 3018, 24 h; how it was run: as §2
Candida albicans [25] = test: Fungicidal activity against Candida albicans MTCC 3958 after 24 hrs; format: functional; details: MTCC 3958, 24 h; how it was run: as §2
Candida albicans [26] = test: Fungicidal activity against Candida albicans MTCC 4748 after 24 hrs; format: functional; details: MTCC 4748, 24 h; how it was run: as §2
Candida albicans [27] = test: Fungicidal activity against Candida albicans MTCC 7315 after 24 hrs; format: functional; details: MTCC 7315, 24 h; how it was run: as §2
Candida parapsilosis = test: Fungicidal activity against Candida parapsilosis MTCC 1744 after 24 hrs; format: functional; details: Lodderomyces parapsilosis, MTCC 1744, 24 h
How it was run: (§3)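 Broth dilution in Mueller Hinton broth with serial compound concentrations from […]. Overnight Candida cultures added to a final 1.5 × 10^8 CFU/mL (0.5 McFarland). Incubated 24 h at 37 °C, then 10 µL of each tube plated on Mueller Hinton agar for 24 h at 37 °C. MFC taken as the lowest concentration that kills the strain. Run in duplicate.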

[Candida] aaseri [28] = Fungicidal activity against Candida aaseri MTCC 1962 after 24 hrs; format: functional; details: Yamadazyma aaseri, MTCC 1962, 24 h; how it was run: as §2
Nakaseomyces glabratus = test: Fungicidal activity against Candida glabrata MTCC 3019 after 24 hrs; format: functional; details: MTCC 3019, 24 h; how it was run: as §2
Pichia kudriavzevii = test: Fungicidal activity against Candida krusei MTCC 3020 after 24 hrs; format: functional; details: MTCC 3020, 24 h; how it was run: as §3
Pichia sporocuriosa [29] = test: Fungicidal activity against Issatchenkia hanoiensis MTCC 4755 after 24 hrs; format: functional; details: MTCC 4755, 24 h; how it was run: as §3

CCCCCCCCC[C@H](O)[C@@H](C)NC(C)=O [CLAVAMINOL C]
14.1 µM: IC50 [1]
18.3 µM: IC50 [2]
16.3 µM: IC50 [4]
18.5 µM: IC50 [3]

COc1cccc2c1C(=O)c1c(O)c3c(c(O)c1C2=O)C[C@@](O)(C(=O)CO)C[C@@H]3O[C@H]1C[C@H](N)[C@H](O)[C@H](C)O1 [DOXORUBICIN]
0.7 µM: IC50 [1] | IC50 [2]
0.8 µM: IC50 [4]

Clc1ccc(COC(Cn2ccnc2)c2ccc(Cl)cc2Cl)c(Cl)c1 (stereo not given) [MICONAZOLE]
7.8 µg/mL: MIC (Candida albicans [5]) | MIC (Candida albicans [6]) | MIC (Candida albicans [7]) | MIC (Candida albicans [8]) | MIC (Candida albicans [9]) | MIC (Candida albicans [10]) | MIC (Candida albicans [11]) | MIC (Candida albicans [12]) | MIC (Candida albicans [13]) | MIC [14] | MIC ([Candida] aaseri [15]) | MIC [16] | MIC [17] | MIC (Pichia sporocuriosa [18]) | MFC (Candida albicans [19]) | MFC (Candida albicans [23]) | MFC (Candida albicans [24]) | MFC (Candida albicans [26]) | MFC (Candida albicans [27]) | MFC (Candida parapsilosis) | MFC ([Candida] aaseri [28]) | MFC (Pichia kudriavzevii) | MFC (Pichia sporocuriosa [29])
15.6 µg/mL: MFC (Candida albicans [20]) | MFC (Candida albicans [21]) | MFC (Candida albicans [22]) | MFC (Candida albicans [25]) | MFC (Nakaseomyces glabratus)
